Tests used:
[1] = biological target: Synaptic vesicular amine transporter (Bos taurus, UniProt Q27963); assay: Inhibitory constant for dopamine uptake into resealed bovine chromaffin granule ghosts through the vesicular monoamine transporter
Summary of the method: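 Resealed bovine chromaffin granule ghosts (20 mM Tris phosphate, 100 mM KCl, 150 mM sucrose, 10 mM fumarate, 100 µg/mL catalase, no ascorbate, pH 7.0; Ficoll/sucrose purified) preincubated 10 min at 30 °C in 0.3 M sucrose, 10 mM HEPES, 5 mM Mg-ATP, 5 mM MgSO4, catalase. Inhibitor (0 or 200 µM) added 2 min, then DA at six concentrations. Pellet catecholamines by HPLC-EC; Ki from competitive inhibition fit.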

[2] = biological target: Synaptic vesicular amine transporter (Bos taurus) (UniProt Q27963); assay: Km DA/Ki ratio was determined by different ghost preparations
Synaptic vesicular amine transporter (Bos taurus), sequence (Q27963 whole entry): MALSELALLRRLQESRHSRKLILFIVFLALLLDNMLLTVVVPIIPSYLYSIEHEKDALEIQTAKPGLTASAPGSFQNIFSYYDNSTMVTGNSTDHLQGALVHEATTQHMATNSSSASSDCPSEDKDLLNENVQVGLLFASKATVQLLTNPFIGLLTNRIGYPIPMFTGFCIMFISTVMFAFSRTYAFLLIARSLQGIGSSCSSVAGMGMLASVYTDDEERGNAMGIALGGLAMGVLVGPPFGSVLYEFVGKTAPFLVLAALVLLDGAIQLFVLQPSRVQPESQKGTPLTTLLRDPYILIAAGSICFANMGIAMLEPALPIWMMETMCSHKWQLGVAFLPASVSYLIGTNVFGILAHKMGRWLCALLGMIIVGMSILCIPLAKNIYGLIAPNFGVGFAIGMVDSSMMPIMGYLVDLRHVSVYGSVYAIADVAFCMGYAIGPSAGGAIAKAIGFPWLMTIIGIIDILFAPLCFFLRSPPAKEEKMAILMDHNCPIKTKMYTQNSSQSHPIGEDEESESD
Summary of the method: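 Ratio of Km for dopamine to Ki, each measured on the same ghost preparation in the dopamine uptake competitive-inhibition kinetics; used to normalize Km variation between ghost preparations.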

Synaptic vesicular amine transporter, sequence (Q27963 whole entry): as above

Ki [1] [µM] | Ratio [2] | Structure (SMILES)
15.5 | 1.52 | C=C(CN)c1ccc(O)cc1
93.7 | 0.39 | C=C(CNC)c1ccc(O)cc1
42.3 | 0.8 | C=C(CN)c1ccc(F)cc1
55.9 | 0.59 | C=C(CN)c1ccc(C)cc1
16.7 | 1.4 | C=C(CN)c1cccc(O)c1
241 | 0.12 | C=C(C[n+]1ccccc1)c1ccccc1
102 | 0.33 | C=C(CN)c1ccc(OC)cc1
30.2 | 0.76 | C=C(CN)c1cccc(OC)c1
78.4 | 0.41 | C=C(c1ccccc1)C(C)N (configuration not stated)
18 | 1.76 | C=C(CN)c1ccc(Cl)cc1
202 | 0.15 | C=C(CN(CC)CC)c1ccc(O)cc1
40.3 | 0.57 | C=C(CN)c1ccccc1
12.9 | 2.96 | C=C(CN)c1ccc(I)cc1
50 | 0.46 | NC/C(=C\Br)c1ccc(O)cc1
207 | 0.15 | C=C(c1ccc(O)cc1)C(C)N(CC)CC (configuration not stated)
17.7 | 1.79 | C=C(CN)c1ccc(Br)cc1

— ChEMBL document CHEMBL1145803, “Characterization of a series of 3-amino-2-phenylpropene derivatives as novel bovine chromaffin vesicular monoamine transporter inhibitors” (J Med Chem, 2003)
